Screening data as filed in PubChem BioAssay.
The list is not random: actives were taken first. Their share in the collection is about 3.9%.
FLuc inhib CS: counter-screen for luciferase assay inhibitors: firefly luciferase inhibition. P08659. ATPLite firefly luciferase biochemical luminescence, 10 min. inhibition, % at 10 µM. 1.5% of 200,000 active. AID 1006;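 active = inhibition above about 50% when tested at 10 µM, limit read from the data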
Target sequence (P08659 whole entry, looked up): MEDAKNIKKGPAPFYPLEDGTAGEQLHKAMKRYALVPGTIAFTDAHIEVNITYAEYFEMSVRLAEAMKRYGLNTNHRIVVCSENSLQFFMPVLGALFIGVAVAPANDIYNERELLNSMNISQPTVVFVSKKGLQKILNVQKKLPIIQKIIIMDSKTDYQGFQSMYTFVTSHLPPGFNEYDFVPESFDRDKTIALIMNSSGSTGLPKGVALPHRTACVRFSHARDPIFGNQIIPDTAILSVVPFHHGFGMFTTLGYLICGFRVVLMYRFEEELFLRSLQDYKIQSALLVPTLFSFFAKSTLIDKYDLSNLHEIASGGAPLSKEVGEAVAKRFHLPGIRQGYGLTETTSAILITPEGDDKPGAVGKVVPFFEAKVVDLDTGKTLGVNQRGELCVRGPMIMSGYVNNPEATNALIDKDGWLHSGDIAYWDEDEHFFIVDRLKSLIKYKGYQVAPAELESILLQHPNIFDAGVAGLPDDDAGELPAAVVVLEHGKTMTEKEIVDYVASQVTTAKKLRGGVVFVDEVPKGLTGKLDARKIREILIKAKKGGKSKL
NF-kB neuron act: NF-kB expression increase, human neuronal cells; NF-kB reporter expression; hits give high values; fold change at 12.5 µM; 1.6% of 190,000 active; AID 1239; in the data active = fold change above about 3.3
FLuc stim CS: firefly luciferase counter-screen for stimulation assays. ATPlite luciferase biochemical, luminescence, 10 min; 0 = ATP-free wells, 1 = DMSO control. activation factor at 10 µM. 200,000 tested, under 10 active. AID 1027;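 active = luciferase activation factor, scaled between plate controls, of at least 2 with compound at 10 µM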
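Assay system: Luciferase/luciferin detection reagent, cell-free biochemical luciferase assay / Read-out: luciferase activation / Benchmarks: No-ATP low control, compound-free enzyme-plus-ATP high control / Medium: PBS buffer for ATP / Detection: luminescence measurement of luciferase light output / Schedule: 10 min at ambient temperature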
Rad51 HR inh: Rad51 (human) homologous recombination inhibition; AID 1385; 0.085% of 200,000 active; hRad51 DNA strand exchange, fluorescence dequenching; inhibition, % at 10 µM;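 active = inhibition above 40% at the single screening dose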;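 note: 0% = DMSO control wells and 100% = blanks with heterologous ssDNA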
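Material: human Rad51–ssDNA filaments; Probe or stimulus: labelled 47-mer dsDNA for strand exchange; Doses: single 10 µM dose; Incubation: 37 °C 15-min filament assembly, 30-min compound preincubation, 15-min exchange; Technique: FRET fluorescence dequenching, excitation 485 nm, emission 520 nm; Measure: Fluorescence-based percent inhibition, control- and blank-normalised; Benchmarks: plate control and blank wells.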
STAT1 act: STAT1 signaling activation; NIH 3T3 STAT1-luciferase reporter, IFN-gamma, luminescence; 100% = IFN-gamma alone, no compound; activation (% of control), % at 5.5 µM; 2.6% of 200,000 active;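 active = activation above the screen-wide mean activation plus 3 SD, cut at about 130% in these data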;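 note: raw ratio to IFN-gamma control signal so 100% means no change and 0% no light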
APP 5'UTR act: activates APP 5'UTR luciferase reporter | SH-SY5Y APP 5'UTR luciferase reporter, luminescence; zero percent = DMSO vehicle wells | activation, % at 2 µM | 1% of 190,000 active;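 active = activation above a set limit, based on mean plus 3 SD of controls, cut at about 140% in these data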
Starred values were filed as active, the others as inactive; . = no result shown.

SMILES	FLuc inhib CS	NF-kB neuron act	FLuc stim CS	Rad51 HR inh	STAT1 act	APP 5'UTR act
CCCN(CC1CC1)S(=O)(=O)c1ccc(-n2cnnn2)c(OC)c1	-5	0.98	1.1	0	101	8
Cc1nc2c(cnn2-c2ccccc2)c(=O)[nH]1	-6	.	1.1	.	111	0
Cc1ccc(NC(=O)COC(=O)CC2CCCC2)cc1Cl	0	0.93	1	-7	96	-9
Cc1c(F)cccc1NC(=O)CCCCCC1NC(=O)NC1C (centres undefined)	-4	1	1	3	99	-23
CCOc1ccccc1N1CCN(Cc2cn[nH]c2-c2ccc(F)cc2)CC1	.	.	.	12	.	.
N/C(=N\OC(=O)c1ccccc1)c1cccnc1	92*	1.2	0.1	-1	122	76
O=C(Nc1ccc(-c2nc3ccccc3s2)c(OC(=O)c2ccccc2)c1)c1ccccc1	-8	1.5	1.1	.	101	208*
NS(=O)(=O)c1ccc(CCNC(=O)CSc2nc3ccccc3c(=O)n2CCN2CCOCC2)cc1	-4	1.3	1	27	104	0
CN=c1scc(C)n1/N=C/c1ccc(O)cc1O	81*	3.8*	0.2	8	49	156*
COc1cc(C)ccc1OCCOc1ccccc1Cl	2	2	1	.	128	17
Brc1ccc(-c2nc3ccccc3s2)s1	64*	6.8*	0.4	0	137*	115
CCCCCC(=O)Nc1ccc2oc(-c3cncc(Br)c3)nc2c1	5	1.8	0.9	-2	110	5
CCN(CCn1cccn1)C(=O)CCc1nnc(-c2ccc3c(c2)OCO3)o1	-4	1.4	1	.	117	6
Cc1cc(OCC(=O)N(C)C2CCCCC2)ccc1Cl	18	.	0.8	.	122	142*
CCOc1ccc(NC(=O)Nc2ccccc2C(N)=O)cc1	93*	1.2	0.1	.	119	19
Cc1ccc2nc(SCC(=O)NCc3ccco3)c(C#N)cc2c1	-6	2.9	1.1	-9	105	137*
CN1C(C(=O)NCc2ccc(OC(F)(F)F)cc2)CC2Cn3c(nc4ccccc43)C21 (centres undefined)	.	.	.	-2	.	.
Fc1cc(F)c(C2SCCN2C(=S)Nc2cccc(C(F)(F)F)c2)c(F)c1 (centres undefined)	.	.	.	8	.	.
COC(=O)CSc1nc2ccccc2o1	-2	0.97	1	2	110	0
O=C(NNC1=Nc2cccc3cccc1c23)c1ccc(Br)cc1	3	0.97	1	-22	99	-6
CSc1nc(C)cc(-c2cc(C(=O)Nc3ccccc3)on2)n1	.	.	.	-9	.	.
CCOC(=O)/C=C1\SCC(=O)N1CC(=O)NCc1cccc(Cl)c1	-4	1	1	-7	103	13
Cc1ccc(Nc2nnc(SC(C)C(=O)Nc3c(C)n(C)n(-c4ccccc4)c3=O)s2)cc1 (centres undefined)	24	0.95	0.8	-14	94	6
COc1ccc(NC(=O)c2cccc(OC(F)F)c2)cc1Cl	14	2.7	0.9	4	113	116
CC(=O)N1CC(=O)N=C1SCC(=O)Nc1nc(C)c(-c2ccccc2)s1	1	1.5	1	-7	79	2
SMILES	FLuc inhib CS	NF-kB neuron act	FLuc stim CS	Rad51 HR inh	STAT1 act	APP 5'UTR act
CCOc1ccc(-c2ccc(SCC(=O)Nc3nnc(C)s3)nn2)cc1	65*	2.6	0.3	-17	103	183*
Cc1ccc(C(=O)COC(=O)CNC(=O)c2cccs2)cc1	-8	1.1	1.1	-6	102	-2
O=C1[C@H]2[C@@H](C(=O)N1c1cccc3ccccc13)C1(C(=O)c3ccccc3C1=O)N1CCC[C@@H]21	-1	3.4*	1	-3	104	1
CCn1cc(/C=N/NS(=O)(=O)c2ccc(OC)cc2)c(C)n1	-7	1.1	1.1	45*	95	-10
Cc1ccnc(NC(=O)c2sc3cc(Cl)ccc3c2Cl)c1	50	3.6*	0.5	-6	111	171*
c1cc2c(cc1-c1csc(NNC3=NCCCCC3)n1)OCCO2	4	0.7	1	-16	144*	80
COc1cc2ccccc2cc1C(=O)NCC(c1cccs1)N(C)C (centres undefined)	64*	2	0.4	2	124	33
O=C(Oc1ccccc1/C=C\C(=O)c1cc2ccccc2o1)c1ccccc1	3	5.7*	1	-1	86	163*
Cn1nc2sc3ccccc3n2c(=O)c1=O	.	.	.	14	.	.
COc1ccc(OCC(=O)Nc2nccs2)cc1	75*	3.9*	0.2	-5	69	104
O=C1CSC(c2ccccn2)N1Cc1cn2ccccc2n1 (centres undefined)	-6	0.78	1.1	-9	99	-7
